These results are taken from the RNAGym collection of RNA variant scans (doi:10.1126/science.aae0568).

B1: tRNA (parent)
chain: GUUCCGUUGGCGUAAUGGUAACGCGUCUCCCUCCUAAGGAGAAGACUGCGGGUUCGAGUCCCGUACGGAACG

Variants at the floor of the assay were thinned out.

This data set covers variants of B1. The data set can be described thus: yeast fitness relative to wild type (ratio to wild type); higher = fitter; tRNA-Arg(CCU), competitive growth, 37 C, YPD. The method, boiled down:
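Start and end populations of a pooled competition were compared by 100-nucleotide paired-end sequencing of gene amplicons. The Saccharomyces cerevisiae strains carried tRNA-Arg(CCU) gene variants at the native genomic locus, synthesised with a 3% per-site mutation rate at 69 sites, and competed in YPD at 37°C for 24 hours in six parallel replicates. Darwinian fitness relative to wild type was based on the change in genotype frequencies. Genotypes required ≥ 100 starting reads, and estimates < 0.5 were set to 0.5.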
Regarding U2C U16G, the yeast fitness is 0.96.
As for U2G C24A, the yeast fitness stood at 0.82.
In the case of U2G C24G, the yeast fitness came out at 0.769.
The value for U2C G44C was 0.846; that for U2C G44A was 0.86; that for U2G C5A A57U was at most 0.5.
The value for U2G A14C A42C was at most 0.5.
For the variant U2C U7A C22A A36U A45U C60U C62U C66U, the yeast fitness amounted to 0.541.
Next, U2G C24U C29G C61G: 0.635; U2C C24U: 0.952; U2C C24A: 0.574.
Regarding U2C G10C A21G, the yeast fitness was at most 0.5.
The value for U2G C31A G56U G67A A70C was at most 0.5; that for U2C U16C C27G C55U U59G was at most 0.5.
U2G C4A C22U U28G A42U G68U: the yeast fitness is at most 0.5.
On to U2G C29G A43C, for which the yeast fitness was 0.548.
Next, U2C C24U A57U: at most 0.5; U2C C29U A37G C66U: 0.578; U2G C5A U19A A43G: at most 0.5.
As for U2G C22U U32C, the yeast fitness was at most 0.5.
With U2C U3C G25C C27G, the yeast fitness is at most 0.5.
On to U2G C29A A40U, for which the yeast fitness was at most 0.5.
The value for U2C C24U G44C was at most 0.5.
With U2C G18C G23C C33U G39A A43U C62A G63C, the yeast fitness was determined as 0.851.
Next, U2G C4A A37U: at most 0.5; U2C U3C A21C C24A A65C: at most 0.5.
As to U2C U16A G38C G63A, the yeast fitness turned out to be 0.552.
As for U2G C30G, the yeast fitness turned out to be 0.679.
Next, U2C G18C A21G: 0.569; U2G C29G U47C: 0.557; U2C G12A C24A U28A A42C U47G C49G: 0.582.
U2C U7G U32A U59A: the yeast fitness is 0.501.
With U2G A14C C30U U54G C55A, the yeast fitness is at most 0.5.
The value for U2G C22A G56A U59G was at most 0.5; that for U2C G23C C31G C33U A42G G67U was at most 0.5.
In the case of U2C U16C C27G G68A, the yeast fitness was at most 0.5.
Next, U2C G10C A40C G52C G67A: at most 0.5; U2C U16C C22A U35A A45C: at most 0.5.
Next, U2G C31U U54G: at most 0.5; U2C G12A G18C C33U C55U: at most 0.5; U2G A20G C46A: 0.618.
Regarding U2C U3C A45G C61A, the yeast fitness was at most 0.5.
Next, U2C U13G C22U C60G A65G: at most 0.5; U2C C24A C49A: at most 0.5.
The value for U2C U47C G67C was 0.719.
Regarding U2G A43C, the yeast fitness turned out to be 1.07.
U2G A43U: the yeast fitness was found to be 0.996.
Take U2C U19C U54A A69C: the yeast fitness is at most 0.5.
Turning to U2C C27G U28A A43U C61A C62U A65U A69C, the yeast fitness is at most 0.5.
On to U2C U3C C22U C34U, for which the yeast fitness is at most 0.5.
Next, U2C U32G: 0.674; U2C C11U G56C C62U: at most 0.5; U2C G6C: 0.861.
The value for U2C C11U A21C U26C C49U A57U was at most 0.5; that for U2C C61U A65G was 0.711.
Turning to U2C C11A G12A U35G U59A, the yeast fitness is at most 0.5.
Next, U2G C30G C62G: 0.591; U2C U28A A43C A57C C62A: 0.572; U2C U19C U59A: 0.582.
With U2C U8G C49A C55U C66A A69C, the yeast fitness was at most 0.5.
Consider U2G C11U C30U C55A A65C, for which the yeast fitness is at most 0.5.
Next, U2C C33U C61G: at most 0.5.
For U2C C22G G51C A70G, the yeast fitness was at most 0.5.
With U2G C27G G63A A65C G68C, the yeast fitness was 0.632.
In the case of U2C G18C A21G C27A C30U G38A, the yeast fitness is at most 0.5.
U2C U28A G52A: the yeast fitness is at most 0.5.
The value for U2C G25A A42U C55G was at most 0.5; that for U2G C4U C27A C66A was at most 0.5; that for U2G A14U C22G C30G G58A was at most 0.5.
Next, U2G C4U C60G: 0.54; U2C C30G C33A: at most 0.5.
Take U2C U53A: the yeast fitness was 0.7.
In the case of U2C C55A, the yeast fitness stood at 0.7.
With U2C C31G G58C G67C, the yeast fitness came to 0.53.
For the variant U2C U13C G38A, the yeast fitness was determined as 0.596.
U2C G6A A57U C62U: the yeast fitness was at most 0.5.
The value for U2C C24G C33G U53C C55U A70G was at most 0.5.
Next, U2G C30A C46U G52C: at most 0.5; U2C G25A G52A: at most 0.5; U2C C29U G38C A43U U53G: at most 0.5.
Next, U2G A14C A42C C49U A65C: at most 0.5; U2C G48A: 0.928; U2G C31G A57U C60A: at most 0.5.
As for U2C U16A C49U A65C A69C, the yeast fitness was at most 0.5.
Next, U2G C29U G44C U54A: 0.554.
The value for U2G C5U C34G C62U was at most 0.5; that for U2G A37C U54C was at most 0.5.
On to U2C U26C C61G G63A A69U, for which the yeast fitness came to 0.56.
With U2C G23A C24U A45U C60A, the yeast fitness amounted to 0.61.
Next, U2G A37C G41A C49U: at most 0.5; U2C C55G G56C A69U: at most 0.5; U2G C24A C46A A70C: 1.01.
Take U2C G50A U54A G67A: the yeast fitness is at most 0.5.
The value for U2C G12C A14G C29U U59G G63C was at most 0.5; that for U2C U19A was 0.845.
Consider U2C U64G C66A, for which the yeast fitness is at most 0.5.
U2G A14U: the yeast fitness turned out to be 0.502.
U2C U13C C22G U26A C31U A42C G50C U64A C66U G68C: the yeast fitness was at most 0.5.
Next, U2G A45C C49U C55U: at most 0.5; U2G C4A C22U U28G A42U C62U A70U: at most 0.5; U2C G6A G23A C27U A45C C60A: 0.605.
On to U2G A20U G25C C49G, for which the yeast fitness is at most 0.5.
Take U2C C27U C46U G48A: the yeast fitness was 0.636.
U2C C24U A70C: the yeast fitness was 0.708.
The value for U2G C4A U16C C31U A70U was at most 0.5.
Turning to U2C G6C G25A A36C, the yeast fitness is at most 0.5.
Consider U2C U16A G67C, for which the yeast fitness amounted to 0.644.
The value for U2C C29A A57C was at most 0.5; that for U2C C60A C66U was 0.576.
For U2C C27G U28A C61U, the yeast fitness is at most 0.5.
Next, U2C C49U: 0.808; U2G C22U C24G A69C: 0.579; U2G C11G G38C G44A: at most 0.5.
The value for U2C U3A A14C C30U A40U C49U was at most 0.5; that for U2C G44A A70C was 0.884; that for U2C U26G was 0.997.
Turning to U2C C27A C60G, the yeast fitness was at most 0.5.
Regarding U2C C24A C33A C46U, the yeast fitness is at most 0.5.
The value for U2G C11G A36C C61G G63A was at most 0.5; that for U2G C27U was 0.878; that for U2G C27G was 0.546.
On to U2G A37C G41A C49U C60G, for which the yeast fitness turned out to be 0.51.
The value for U2G was 0.994; that for U2C G25A A42U was 0.561.
Next, U2G C11G A20U C24G A42G: at most 0.5; U2C G39A G44A: 0.66; U2C C46U U59C: 0.705.
Turning to U2C G12A U19C A21U G58C, the yeast fitness amounted to 0.603.
In the case of U2C G38A, the yeast fitness was determined as 0.901.
In the case of U2C G39U, the yeast fitness came to 0.819.
Next, U2C C11G C22G: at most 0.5; U2C C55A A57C G67C G68A: 0.575; U2C C24G C46U: at most 0.5.
Take U2C C30A U47C A65C C66G: the yeast fitness is at most 0.5.
As for U2C G58A G68C, the yeast fitness stood at 0.645.
The value for U2C U28C was 0.912; that for U2C U28A was 0.563.
With U2C U35A C60A, the yeast fitness was at most 0.5.
Next, U2C U7A C34U G44C: at most 0.5; U2G C11G C46G G51C U53A: at most 0.5.
Regarding U2C C66U, the yeast fitness amounted to 0.968.
Consider U2C C29A C34G A43U G52A, for which the yeast fitness came to 0.682.
Next, U2G A45U G67C: at most 0.5; U2G C11U G23A C46U U54A: at most 0.5; U2G C27U A36G C62A: at most 0.5.
Take U2C G18A U28C A42C G56C A65C: the yeast fitness came out at 0.61.
The value for U2C U47A was 0.982.
Next, U2G A57U: 0.66.
Take U2G A57G: the yeast fitness worked out at 0.82.
The value for U2C C24A C66U was 0.61; that for U2G C31U G50A C60U was at most 0.5.
Next, U2C G23A G38A G56C C61U G67A: at most 0.5.
Next, U2G A36G G51A: at most 0.5.
As to U2G C4U C62U G68U, the yeast fitness is at most 0.5.
The value for U2C G23C C55G A69U was at most 0.5; that for U2G A20G C33U G39A A65G was at most 0.5.
Next, U2C C11U G12A A15G: at most 0.5; U2G A42C U47A A65U: at most 0.5; U2G A40C A65G C66G: at most 0.5.
For the variant U2G A70U, the yeast fitness is 0.917.
The value for U2G A70G was 1.07.
Next, U2G C4A U16C C61G: 0.571.
Next, U2C C27U A36G: 0.575; U2C C27U A36C: at most 0.5; U2G A40G G41C C60G: 0.688.
U2C C24U G25C U26A A57G: the yeast fitness amounted to 0.878.
Next, U2G C24A C31G A45U: at most 0.5.
